# Measurements taken from PubChem BioAssay.
# The source made the active and inactive calls.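 How the source made its calls, unless noted: active means fluorescence slope after compound addition differing from the mean of all screened samples at 99.7% confidence, in either direction; inactive means the rest.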
# Tests used:
# [1] = inhibitors of TNFa-induced NFkB p65 translocation, primary screen, imaging, HUVEC, MLSMR starter and 10KST1 sets (AID 438;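 active means inhibition above 20% together with a positive visual image hit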;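 further: compound added about 3h40 before a 20 min TNFalpha stimulation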;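 on inhibition: signal is the nuclear over cytoplasmic p65 intensity ratio per well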); conditions: HUVEC TNFa-induced p65 nuclear translocation; cell count: measured here: nuclei count (cytotoxicity indicator), at 2.08 µM; inhibition: at 2 µM, stronger effect = higher value, 0% TNFa-plus-vehicle, 100% no-TNFa wells
# [2] = inhibitors of mutant huntingtin aggregation, primary screen, imaging, exon1htt(103Q)mCFP cells, high-content imaging (AID 483;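 active means visual image review flags a hit and inhibition of aggregation exceeds 20%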;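 further: compound exposure lasted 3 days before fixation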;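 on nuclei count: percent of the per-plate median nuclei count of sample wells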); conditions: exon1htt(103Q)mCFP cell line, aggregate imaging, at 2 µM; inhibition of aggregation: stronger effect = higher value; nuclei count: measured here: cell count, toxicity
# [3] = inhibitors of E-selectin induction by TNFa, primary screen, imaging, HUVEC, immunofluorescence, MLSMR starter and 10KST1 sets (AID 487;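 active means visually confirmed hit in the image check and inhibition above 20%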;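 on inhibition: signal is fraction of cell area covered by stained E-selectin grains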;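 on nuclei count: 100% = median nuclei count of all wells on the same plate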); conditions: HUVEC TNFalpha-induced E-selectin immunofluorescence imaging, at 2 µM; inhibition: stronger effect = higher value; nuclei count: measured here: cell number, toxicity
# [4] = target: Voltage-gated potassium channel subunit beta-2 (Rattus norvegicus) (UniProt P62483); experiment: KvBeta enzyme negative modulators, primary screen, biochemical, NADPH fluorescence (AID 622;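 active means fluorescence slope higher than the sample average by over 3 SD, cut at about -0.22 in these data, passing the limit was not always enough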;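 further: slope of raw intensity against log time taken from 70 to 1610 s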); conditions: recombinant KvBeta, 4-cyanobenzaldehyde reduction, at 10 µM, stronger effect = higher value
# [5] = target: Voltage-gated potassium channel subunit beta-2 (Rattus norvegicus) (UniProt P62483); experiment: KvBeta positive modulators, primary screen, biochemical, NADPH fluorescence (AID 623;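 active means NADPH fluorescence slope more negative than the mean of all samples by about 3 SD, 99.7% confidence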;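 further: fluorescence intensity change per second fitted from 20 to 320 s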); conditions: Recombinant KvBeta, NADPH fluorescence decrease slope, 10 min; at 10 µM; stronger effect = lower value
# [6] = target: Alpha-2C adrenergic receptor (Homo sapiens) (UniProt P18825); experiment: modulators of alpha2C/GIRK thallium flux, primary screen, cell-based, HEK293 alpha2C/GIRK1/2 (AID 624); conditions: thallium flux BTC fluorescence, at 10 µM, actives lie on both sides;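 further: slope of fluorescence ratio to pre-addition baseline per second over 15 to 24 s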
# [7] = inhibitors of larval lipid processing in zebrafish, primary screen, whole organism, PED6 fluorescence, gall bladder and intestine (AID 686;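 active means a full or partial loss of lipid-probe fluorescence in the fish gall bladder, intestine or both, judged by eye; inactive means no fluorescence loss, or compound toxic to the fish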;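 further: larvae 5 to 7 days old with five fish per well; signal comes from phospholipase A2 cleavage of quenched PED6 carried via bile; overnight exposure to compound and PED6 before scoring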); conditions: Zebrafish larvae PED6 lipid processing, fluorescence scoring; screened at 20 µM (by protocol)
# In short: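 Test system – live zebrafish larvae aged 5-7 days, whole organism · Buffer or medium – E3 fish medium · Reagent – quenched phospholipase substrate PED6, 100 nM final, ingested by larvae · Doses – 20 µM single dose · Incubation – overnight compound and PED6 incubation · Technique – visual fluorescence microscopy scoring of gall bladder, gut · Read-out basis – visual per-well fluorescence inhibition score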
# [8] = inhibitors of Sendai virus-induced IRF3 signaling, primary screen, TLR/RLR signaling modifier project, cell-based, Sendai virus stimulus, luciferase, 10K MLSCN set (AID 602276;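 active means inhibition at or above 50% at 10 µM; inactive means inhibition below 50%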;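 further: firefly luciferase from ISG56 promoter only with Renilla not read in this screen; 0% = Sendai virus plus DMSO and 100% = medium plus DMSO without virus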); conditions: HEK293 RL24 IRF3 luciferase reporter, at 10 µM, stronger effect = higher value
# [9] = inhibitors of poly I:C-induced TLR3 signaling, primary screen, cell-based, poly I:C stimulus, luciferase, 10K MLSCN set (AID 602277;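 active means inhibition of the reporter signal at or above 50%; inactive means inhibition below 50%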); conditions: HEK293-TLR3 RL24 IRF3 luciferase reporter, at 10 µM, stronger effect = higher value
# Chain of Alpha-2C adrenergic receptor (Homo sapiens) (P18825 whole entry, looked up): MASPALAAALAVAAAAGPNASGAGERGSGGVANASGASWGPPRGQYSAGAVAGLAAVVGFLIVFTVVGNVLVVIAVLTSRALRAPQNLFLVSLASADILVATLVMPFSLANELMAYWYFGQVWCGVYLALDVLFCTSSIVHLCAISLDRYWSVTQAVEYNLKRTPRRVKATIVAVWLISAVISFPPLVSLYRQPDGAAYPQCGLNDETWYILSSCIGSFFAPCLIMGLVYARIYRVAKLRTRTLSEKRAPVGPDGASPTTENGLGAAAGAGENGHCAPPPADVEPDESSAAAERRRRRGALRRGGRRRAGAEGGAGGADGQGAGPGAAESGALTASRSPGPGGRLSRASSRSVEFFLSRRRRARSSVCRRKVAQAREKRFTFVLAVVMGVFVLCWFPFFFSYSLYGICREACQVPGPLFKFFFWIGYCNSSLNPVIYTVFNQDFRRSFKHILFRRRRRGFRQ
# Chain of Voltage-gated potassium channel subunit beta-2 (Rattus norvegicus) (P62483 whole entry, looked up): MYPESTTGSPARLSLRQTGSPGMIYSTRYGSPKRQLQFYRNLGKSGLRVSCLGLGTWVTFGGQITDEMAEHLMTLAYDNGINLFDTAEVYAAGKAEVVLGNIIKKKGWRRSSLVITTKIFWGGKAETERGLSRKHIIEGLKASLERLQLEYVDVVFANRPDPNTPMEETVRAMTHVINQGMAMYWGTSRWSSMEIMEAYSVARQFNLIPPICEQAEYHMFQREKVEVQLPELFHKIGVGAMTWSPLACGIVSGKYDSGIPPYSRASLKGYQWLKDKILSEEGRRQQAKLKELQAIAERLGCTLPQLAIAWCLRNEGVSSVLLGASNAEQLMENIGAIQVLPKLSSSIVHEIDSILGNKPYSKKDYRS
Compound,cell count [1],inhibition [1],inhibition of aggregation [2],nuclei count [2] [%],inhibition [3],nuclei count [3] [%],fluorescence slope [4],NADPH fluorescence slope [5],slope [6],outcome [7],inhibition [8],inhibition [9]
COC(=O)c1sc(S(=O)(=O)N2CCN(c3ccccc3)CC2)c(C(=O)OC)c1C,394,3.6% (inactive),-23.7% (inactive),76.7,-151% (inactive),117,-0.385 (inactive),-3.6e-05 (inactive),0.00645 (inactive),inactive,19.8% (inactive),22.7% (inactive)
O=S1(=O)CCN2C(=N1)SC1=C2CCN(Cc2ccccc2)C1,514,-3% (inactive),-3.2% (inactive),91.4,-42.3% (inactive),144,-0.434 (inactive),-1e-05 (inactive),0.00453 (inactive),inactive,17% (inactive),13.7% (inactive)
O=C(Nc1ccccc1Cl)c1c(F)c(F)c(F)c(F)c1F,407,5.5% (inactive),2.9% (inactive),103,-166% (inactive),116,-0.479 (inactive),-3e-05 (inactive),0.00592 (inactive),inactive,-7.6% (inactive),-12.7% (inactive)
O=C(COC(=O)c1ccccc1C(=O)c1ccccc1)c1ccco1,327,7.4% (inactive),-2.3% (inactive),89.2,4% (inactive),113,-0.501 (inactive),2.4e-06 (inactive),0.00441 (inactive),inactive,-5.98% (inactive),2.21% (inactive)
O=C(COC(=O)CCOc1ccccc1)Nc1ccc(Cl)cn1,723,5.7% (inactive),-12.2% (inactive),101,35.5% (inactive),88.1,-0.489 (inactive),-1.8e-05 (inactive),0.00492 (inactive),inactive,5.25% (inactive),8.02% (inactive)
COC(=O)CSc1nnc(CSc2nc(C)cc(C)n2)n1Cc1ccco1,567,5.2% (inactive),-0.5% (inactive),99.8,-50.8% (inactive),135,-0.404 (inactive),-2.4e-05 (inactive),0.00459 (inactive),inactive,1.21% (inactive),3.66% (inactive)
NC(=O)c1ccsc1NC(=O)COC(=O)Cc1ccsc1,246,-18.9% (inactive),17.1% (inactive),81,26.2% (inactive),75.6,-0.453 (inactive),-4.6e-05 (inactive),0.00509 (inactive),inactive,9.36% (inactive),10.7% (inactive)
Cc1sc2nc3n(c(=O)c2c1C)NC(=O)CC3,744,-7.3% (inactive),-15% (inactive),66.7,32.1% (inactive),85,-0.421 (inactive),-2.9e-05 (inactive),0.0069 (inactive),inactive,16.2% (inactive),12.8% (inactive)
Cc1cc(NC(=O)CSc2nc(C3CCCCC3)nc3ccccc23)no1,725,-4.4% (inactive),-20.3% (inactive),110,-10.7% (inactive),106,-0.378 (inactive),-5.4e-05 (inactive),0.00411 (inactive),inactive,12.9% (inactive),15.3% (inactive)
O=C(CN(c1ccc(F)cc1)S(=O)(=O)c1ccc2c(c1)OCCO2)Nc1cccnc1,757,1.6% (inactive),7% (inactive),93.5,-19.1% (inactive),111,-0.453 (inactive),-4.5e-05 (inactive),0.00513 (inactive),inactive,7.14% (inactive),18.5% (inactive)
COC(=O)Cc1cc(=O)n(-c2ccccc2)[nH]1,435,3.1% (inactive),-18.2% (inactive),106,-67.7% (inactive),111,-0.379 (inactive),-1.8e-05 (inactive),0.00454 (inactive),inactive,17.9% (inactive),21.3% (inactive)
O=C(CSc1nc2cc(S(=O)(=O)N3CCOCC3)ccc2o1)NC1CCCc2ccccc21 (centres undefined),571,-16.3% (inactive),-7.6% (inactive),89.9,36.5% (inactive),86.1,-0.363 (inactive),-8.5e-05 (inactive),0.00378 (inactive),inactive,11.5% (inactive),99.3% (active)
O=C(NC1CCCCC1NC(=O)c1ccco1)c1ccco1 (centres undefined),726,10.2% (inactive),-7.6% (inactive),108,65.3% (inactive),112,-0.384 (inactive),-1.6e-05 (inactive),0.00439 (inactive),inactive,-10.8% (inactive),-8.21% (inactive)
O=C(Nc1ccc2oc(Cc3ccc(Cl)cc3)nc2c1)c1cccnc1,396,6.7% (inactive),-0.8% (inactive),93.5,-15% (inactive),114,-0.364 (inactive),-2.3e-06 (inactive),0.00427 (inactive),inactive,14.7% (inactive),7.42% (inactive)
CC(C)(C)n1ncc2c(=O)n(CC(=O)NCc3ccccc3)cnc21,615,2.4% (inactive),0.5% (inactive),82.4,-117% (inactive),104,-0.296 (inactive),-1.3e-05 (inactive),0.00536 (inactive),inactive,-28.3% (inactive),69.7% (active)
O=C1NC(=O)C(CC(=O)N(c2ccccc2)C2(C(=O)NC3CCCC3)CCCCC2)N1 (centres undefined),384,-1.1% (inactive),25.6% (inactive),83.3,-24.5% (inactive),108,-0.391 (inactive),-1.3e-05 (inactive),0.00517 (inactive),inactive,14.9% (inactive),11.4% (inactive)
Cc1nnc(NC(=O)C2CCCO2)s1 (centres undefined),345,5.2% (inactive),-9.5% (inactive),97.4,-105% (inactive),104,-0.467 (inactive),-4.2e-05 (inactive),0.00593 (inactive),active; weak signal in gallbladder only,6.24% (inactive),6.47% (inactive)
CCOC(=O)N1CCN(C(=O)c2cnn(-c3ccccc3)c2NC(=O)c2ccccc2F)CC1,397,12.1% (inactive),1.7% (inactive),117,-69.8% (inactive),106,-0.34 (inactive),-3.7e-05 (inactive),0.00614 (inactive),inactive,16% (inactive),17.2% (inactive)
COc1ccc(-n2ncc3c(NCc4cccs4)ncnc32)cc1,424,3.9% (inactive),-20.1% (inactive),98.4,-94.5% (inactive),106,-0.36 (inactive),-2e-06 (inactive),0.00593 (inactive),inactive,-24.5% (inactive),-70.4% (inactive)
C#CCSc1nc(-c2cccs2)ccc1C#N,340,-1% (inactive),-15% (inactive),92.8,-85.2% (inactive),112,-0.5 (inactive),5.7e-06 (inactive),0.00646 (inactive),inactive,-10.7% (inactive),5.18% (inactive)
O=C(CN1CCN(Cc2ccccc2)CC1)NCC1COc2ccccc2O1 (centres undefined),531,-6.7% (inactive),-7% (inactive),95.7,-17.6% (inactive),94.9,-0.356 (inactive),-7.8e-05 (inactive),0.00497 (inactive),inactive,12.2% (inactive),98.2% (active)
Cc1ccc2c(c1)CCCN2C(=O)c1ccc2c(c1)OCO2,328,-0.6% (inactive),-0.1% (inactive),99.3,-117% (inactive),118,-0.457 (inactive),-5.1e-05 (inactive),0.00431 (inactive),inactive,4.95% (inactive),4.76% (inactive)
Cn1c(=O)[nH]c(=O)c2c1nc(N1CCOCC1)n2CC(O)COc1ccc2ccccc2c1 (centres undefined),438,-4.5% (inactive),10.8% (inactive),107,-54.4% (inactive),120,-0.44 (inactive),-3.2e-05 (inactive),0.00556 (inactive),inactive,15.8% (inactive),19.3% (inactive)
CCc1nnc(NC(=O)CSc2nc(-c3ccc(OC)cc3)ns2)s1,203,-10.4% (inactive),-17.4% (inactive),82,-32.2% (inactive),98.7,-0.408 (inactive),3.8e-06 (inactive),0.00688 (inactive),inactive,-36.8% (inactive),-50.2% (inactive)
O=C1c2ccccc2C(=O)N1c1cccc(-c2nc3ccccc3o2)c1,464,7.6% (inactive),4% (inactive),104,-175% (inactive),130,-0.384 (inactive),-5.2e-05 (inactive),0.00482 (inactive),inactive,2.66% (inactive),4.23% (inactive)
Cn1c(-c2ccccc2)cnc1SCc1nc2ccccc2c(=O)[nH]1,428,0.8% (inactive),-3.4% (inactive),119,-80.8% (inactive),109,-0.379 (inactive),-6.5e-05 (inactive),0.00544 (inactive),inactive,11.1% (inactive),-54% (inactive)
CNC(=O)CSc1nc2c(c(=O)n(C)c(=O)n2C)n1Cc1ccc(C)cc1,346,4% (inactive),15.9% (inactive),80.4,-12.3% (inactive),88.8,-0.37 (inactive),-5.6e-05 (inactive),0.00619 (inactive),inactive,6.2% (inactive),24.5% (inactive)
